Results on one compound are retold here after paper PMC9118414 (ACS Omega, 2022).

Structures are written as SMILES.

Common to all, as to test: Acute cytotoxicity, sulforhodamine B
Common to all, as to type: cell-based

In experiment [1] the test system is HL60 promyelocytic leukemia. Particulars: Homo sapiens, HL-60, 72 h, read-out: IC50 on cell viability, HL60.
Experiment [2] relates to A549 nonsmall cell lung carcinoma. The settings on record: Homo sapiens, A549, 72 h, read-out: IC50 on cell viability, A549.
Experiment [3] relates to peripheral blood mononuclear cells (PBMC). The settings on record: Homo sapiens, 72 h, read-out: IC50 on cell viability, PBMC. An outline of the steps:
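PBMC were collected from healthy volunteers and kept in RPMI 1640 with 10% FBS and antibiotics at 37 °C, 5% CO2. 1.0 × 10^5 cells were exposed to various test-compound concentrations for 72 h. Viability read by sulforhodamine B assay. IC50 derived by curve fitting; values are means of three independent experiments.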

Experiment [4] deals with PC3 prostate adenocarcinoma. Particulars: Homo sapiens, 72 h, read-out: IC50 on cell viability, PC3.
Experiment [5] has as its system HEK293 human embryonic kidney cells. Particulars: HEK293, 72 h, read-out: IC50 on cell viability, HEK293.

Turning to `COc1cccc2c1C(=O)c1c(O)c3c(c(O)c1C2=O)C[C@@](O)(C(=O)CO)C[C@@H]3O[C@H]1C[C@H](N)[C@H](O)[C@H](C)O1` [Doxorubicin], the IC50 in experiment [1] amounted to 70 ± 40 nM; in experiment [2], 1800 ± 900 nM; in experiment [3], 5200 ± 1800 nM; in experiment [4], 2700 ± 1300 nM; in experiment [5], 4800 ± 2000 nM.
